Laboratory results published in PMC7226286 (Cancer Science, 2020).

System: STAT3 and RAF/MEK/ERK pathways in SAS xenograft tumors
Test: Western blot of SAS xenograft tumor lysates
Type: in vivo, mice
Conditions: day 12, 6 hours after final administration
Outline: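 Male BALB/c nude mice (6 weeks old) bearing subcutaneous SAS oral tumours; test compound (50 or 60 mg/kg), a kinase inhibitor (10 mg/kg), the combination or vehicle given orally, 5 days on/2 off from day 1 (palpable tumours). Day 12: tumours (n = 3) excised 6 h after last dose, snap-frozen, lysed; immunoblot for pY705-STAT3, STAT3, pT202/Y204-ERK1/2, ERK1/2, survivin, β-actin.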

SMILES: CNC(=O)c1cc(Oc2ccc(NC(=O)Nc3ccc(Cl)c(C(F)(F)F)c3)cc2)ccn1 [Sorafenib]
- phospho‐ERK in tumor tissues: clearly reduced
- phospho‐STAT3 in tumor tissues: clearly reduced
- survivin in tumor tissues: moderately suppressed
